Laboratory results from ChEMBL document CHEMBL1145648, “Antibacterial activity in serum of the 3,5-diamino-piperidine translation inhibitors” (Bioorg Med Chem Lett, 2008).
≈ marks a conversion by molar mass, not a printed value.

Experiments:
Assay type in all cases: functional
Escherichia coli [1] = test: Inhibition of transcription-translation activity in Escherichia coli
How it was run: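 Coupled in vitro transcription–translation using E. coli extracts; IC50 in µM.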

Escherichia coli [2] = test: Antibacterial activity against Escherichia coli ATCC 25922 by microdilution method
How it was run: (§1)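 MIC (µg/ml) by broth microdilution in Mueller Hinton medium per NCCLS guidance; E. coli ATCC 25922 and P. aeruginosa ATCC 27853.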

Pseudomonas aeruginosa [3] = test: Antibacterial activity against Pseudomonas aeruginosa ATCC 27853 by microdilution method; how it was run: as §1
Pseudomonas aeruginosa [4] = test: Antibacterial activity against Pseudomonas aeruginosa by agar dilution method
How it was run: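 Agar dilution susceptibility testing on Mueller Hinton agar, performed by Fujisawa Pharmaceuticals; MIC50/80/90 denote concentration inhibiting that percent of isolates.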

Escherichia coli [5] = test: Antibacterial activity against Escherichia coli ATCC 25922 by microdilution method in presence of serum
How it was run: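 Broth microdilution in MH medium per NCCLS, run with and without 50% mouse serum; MIC (µg/ml) in serum reported as fold shift relative to serum-free MIC; strains E. coli ATCC 25922 and P. aeruginosa ATCC 27853.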

| Structure (SMILES) | IC50 (Escherichia coli [1]) [µM] | MIC (Escherichia coli [2]) [µg/mL] | MIC (Pseudomonas aeruginosa [3]) [µg/mL] | MIC50 (Pseudomonas aeruginosa [4]) [µg/mL] | MIC80 (Pseudomonas aeruginosa [4]) [µg/mL] | MIC90 (Pseudomonas aeruginosa [4]) [µg/mL] | Fold change (Escherichia coli [5]) |
| --- | --- | --- | --- | --- | --- | --- | --- |
| Cl.N[C@@H]1C[C@H](N)CN(c2nc(N3C[C@H](N)C[C@H](N)C3)c3[nH]c(Nc4ccc(NC(=O)c5ccc6cccnc6c5O)cc4)nc3n2)C1 | 0.4 | 8 | 16 |  |  |  |  |
| Cl.N[C@@H]1C[C@H](N)CN(c2cc(Nc3ccc(NC(=O)c4cnc5ccccc5c4O)cc3)cc(N3C[C@H](N)C[C@H](N)C3)n2)C1 | 2.2 | ≥ 64 | ≤ 0.5 |  |  |  |  |
| Cl.N[C@@H]1C[C@H](N)CN(c2nc(Nc3ccc(NC(=O)c4cc(Cl)ccc4O)c(O)c3)nc(N3C[C@H](N)C[C@H](N)C3)n2)C1 | 9 | 4 | 1 |  |  |  |  |
| Cl.N[C@@H]1C[C@H](N)CN(c2nc(N3C[C@H](N)C[C@H](N)C3)c(Cl)c(Nc3ccc(NC(=O)c4ccc5ccccc5c4O)cc3)c2Cl)C1 | 14 | 2 | 1 |  |  |  |  |
| CCn1cc(C(=O)Nc2ccc(Nc3nc(N4C[C@H](N)C[C@H](N)C4)nc(N4C[C@H](N)C[C@H](N)C4)n3)cc2)c(=O)c2cnc(N3CCNCC3)nc21.Cl | 0.9 | 32 | 1 |  |  |  |  |
| CCn1cc(C(=O)Nc2ccc(Nc3nc(N4C[C@H](N)C[C@H](N)C4)nc(N4C[C@H](N)C[C@H](N)C4)n3)cc2)c(=O)c2cc(F)c(N3CCNCC3)cc21.Cl | 2 | ≤ 0.5 | 1 |  |  |  |  |
| Cl.N[C@@H]1C[C@H](N)CN(c2nc(Nc3ccc(NC(=O)c4cn(C5CC5)c5cc(N6CCNCC6)c(F)cc5c4=O)cc3)nc(N3C[C@H](N)C[C@H](N)C3)n2)C1 | 0.4 | 64 | 2 |  |  |  |  |
| CCN1CCN(c2cc3c(cc2F)c(=O)c(C(=O)Nc2ccc(Nc4nc(N5C[C@H](N)C[C@H](N)C5)nc(N5C[C@H](N)C[C@H](N)C5)n4)cc2)cn3C2CC2)CC1.Cl | 1.3 | ≤ 0.5 | 2 |  |  |  |  |
| Cl.N[C@@H]1C[C@H](N)CN(c2nc3nc(Nc4ccc(NC(=O)c5ccc6ccccc6c5O)cc4)nc(N4C[C@H](N)C[C@H](N)C4)c3[nH]2)C1 | 18 | 1 | 2 |  |  |  |  |
| Cl.N[C@@H]1C[C@H](N)CN(c2nc(Nc3ccc(NC(=O)c4ccc5cccnc5c4O)cc3)nc(N3C[C@H](N)C[C@H](N)C3)n2)C1 |  | 4 | 2 |  |  |  |  |
| Cl.N[C@@H]1C[C@H](N)CN(c2nc(Nc3ccc(NC(=O)c4ccc5ccccc5c4)cc3)nc(N3C[C@H](N)C[C@H](N)C3)n2)C1 | 24 | 1 | ≤ 0.5 |  |  |  |  |
| Cl.N[C@@H]1C[C@H](N)CN(c2cc(Nc3ccc(NC(=O)c4ccc5ccccc5c4O)cc3)nc(N3C[C@H](N)C[C@H](N)C3)n2)C1 | 18 | ≤ 0.5 | 8 |  |  |  |  |
| Cl.N[C@@H]1C[C@H](N)CN(c2nc(N3C[C@H](N)C[C@H](N)C3)c3[nH]c(Nc4ccc(NC(=O)c5cnc6ccccc6c5O)cc4)nc3n2)C1 |  | 1 | 1 |  |  |  |  |
| Cl.N[C@@H]1C[C@H](N)CN(c2nc(N3C[C@H](N)C[C@H](N)C3)c(Cl)c(Nc3ccc(NC(=O)C4=CN(C5CC5)C5C=C(N6CCNCC6)C(F)=CC5C4=O)cc3)c2Cl)C1 (stereo not given in full) | 0.8 | 8 | 8 |  |  |  |  |
| CC1COc2c(N3CCNCC3)c(F)cc3c(=O)c(C(=O)Nc4ccc(Nc5nc(N6C[C@H](N)C[C@H](N)C6)nc(N6C[C@H](N)C[C@H](N)C6)n5)cc4)cn1c23.Cl (stereo not given in full) | 1 | 16 | 8 |  |  |  |  |
| Cl.N[C@@H]1C[C@H](N)CN(c2nc(Nc3ccc(NC(=O)c4ccccc4O)c(O)c3)nc(N3C[C@H](N)C[C@H](N)C3)n2)C1 | 11 | 4 | 2 |  |  |  |  |
| Cl.N[C@@H]1C[C@H](N)CN(c2nc(Nc3ccc(NC(=O)c4cnc5ccccc5c4O)cc3)nc(N3C[C@H](N)C[C@H](N)C3)n2)C1 | 5 | 4 | 1 |  |  |  |  |
| Cl.N[C@@H]1C[C@H](N)CN(c2nc(Nc3ccc(NC(=O)c4ccc(Cl)cc4)c(O)c3)nc(N3C[C@H](N)C[C@H](N)C3)n2)C1 |  |  |  | 4 | 4 | 8 |  |

| Structure (SMILES) | IC50 (Escherichia coli [1]) [µM] | MIC (Escherichia coli [2]) [µg/mL] | MIC (Pseudomonas aeruginosa [3]) [µg/mL] | MIC50 (Pseudomonas aeruginosa [4]) [µg/mL] | MIC80 (Pseudomonas aeruginosa [4]) [µg/mL] | MIC90 (Pseudomonas aeruginosa [4]) [µg/mL] | Fold change (Escherichia coli [5]) |
| --- | --- | --- | --- | --- | --- | --- | --- |
| Cl.N[C@@H]1C[C@H](N)CN(c2nc(Nc3ccc(NC(=O)c4cccnc4O)c(O)c3)nc(N3C[C@H](N)C[C@H](N)C3)n2)C1 | 4 | 8 | ≤ 0.5 |  |  |  |  |
| Cl.N[C@@H]1C[C@H](N)CN(c2nc(Nc3ccc(NC(=O)c4ncccc4O)c(O)c3)nc(N3C[C@H](N)C[C@H](N)C3)n2)C1 | 10 | 8 | 4 |  |  |  |  |
| Cl.N[C@@H]1C[C@H](N)CN(c2cc(Nc3ccc(NC(=O)c4ccc5ccccc5c4O)cc3)cc(N3C[C@H](N)C[C@H](N)C3)n2)C1 | 26 | 2 | 1 |  |  |  |  |
| Cl.N[C@@H]1C[C@H](N)CN(c2nc(Nc3ccc(NC(=O)c4cc(Cl)cnc4O)c(O)c3)nc(N3C[C@H](N)C[C@H](N)C3)n2)C1 | 3 | 4 | ≤ 0.5 |  |  |  | 2 |
| Cl.N[C@@H]1C[C@H](N)CN(c2nc(Nc3ccc(NC(=O)c4cnc5ccccc5c4O)c(Cl)c3)nc(N3C[C@H](N)C[C@H](N)C3)n2)C1 | 24 | 4 | 1 |  |  |  |  |
| Cl.N[C@@H]1C[C@H](N)CN(c2cc(Nc3ccc(NC(=O)c4ccc5ccccc5c4O)cc3)nc(N3C[C@H](N)C[C@H](N)C3)c2)C1 | 16 | 2 | ≤ 0.5 |  |  |  |  |
| CCn1cc(C(=O)Nc2ccc(Nc3nc(N4C[C@H](N)C[C@H](N)C4)nc(N4C[C@H](N)C[C@H](N)C4)n3)cc2)c(=O)c2ccc(C)nc21.Cl | 2 | 4 | 2 |  |  |  |  |
| CCn1cc(C(=O)Nc2ccc(Nc3nc(N4C[C@H](N)C[C@H](N)C4)nc(N4C[C@H](N)C[C@H](N)C4)n3)cc2)c(=O)c2cc3c(cc21)OCO3.Cl | 3 | 1 | 1 |  |  |  |  |
| Cl.N[C@@H]1C[C@H](N)CN(c2nc(Nc3ccc(NC(=O)c4cnc5ccccc5c4O)c(O)c3)nc(N3C[C@H](N)C[C@H](N)C3)n2)C1 | 5 | 1 | 1 |  |  |  |  |
| Cl.N[C@@H]1C[C@H](N)CN(c2cc(Nc3ccc(NC(=O)c4ccc5ccccc5c4O)cc3)cc(N3C[C@H](N)C[C@H](N)C3)c2)C1 | 12 | 2 | 2 |  |  |  |  |
| Cl.N[C@@H]1C[C@H](N)CN(c2nc(Nc3ccc(NC(=O)c4ccc5ccccc5c4O)cc3)nc(N3C[C@H](N)C[C@H](N)C3)n2)C1 | 24 | 1 | ≤ 0.5 |  |  |  |  |
| NCC[C@H](O)C(=O)N[C@@H]1C[C@H](N)[C@@H](O[C@H]2O[C@H](CN)[C@@H](O)[C@H](O)[C@H]2O)[C@H](O)[C@H]1O[C@H]1O[C@H](CO)[C@@H](O)[C@H](N)[C@H]1O [AMIKACIN] |  |  |  | 4 (≈ 6.83 µM) | 8 (≈ 13.7 µM) | 32 (≈ 54.6 µM) |  |
| CC(C)(O/N=C(\C(=O)N[C@@H]1C(=O)N2C(C(=O)[O-])=C(C[n+]3ccccc3)CS[C@H]12)c1csc(N)n1)C(=O)O [CEFTAZIDIME] |  |  |  | 2 (≈ 3.66 µM) | 8 (≈ 14.6 µM) | 16 (≈ 29.3 µM) |  |
| O=C(N[C@H](CO)[C@H](O)c1ccc([N+](=O)[O-])cc1)C(Cl)Cl [CHLORAMPHENICOL] |  |  |  | > 128 | > 128 | > 128 |  |
| C[C@@H](O)[C@H]1C(=O)N2C(C(=O)O)=C(SCCNC=N)C[C@H]12 [IMIPENEM ANHYDROUS] |  |  |  | 2 (≈ 6.68 µM) | 16 (≈ 53.4 µM) | 16 (≈ 53.4 µM) |  |
| CCn1cc(C(=O)O)c(=O)c2ccc(C)nc21 [NALIDIXIC ACID] | > 100 |  |  |  |  |  |  |
| CCN1CCN(C(=O)N[C@@H](C(=O)N[C@@H]2C(=O)N3[C@@H]2SC(C)(C)[C@@H]3C(=O)O)c2ccccc2)C(=O)C1=O [PIPERACILLIN] |  |  |  | 8 (≈ 15.5 µM) | 32 (≈ 61.8 µM) | 64 (≈ 124 µM) |  |
| CN(C)[C@@H]1C(O)=C(C(N)=O)C(=O)[C@@]2(O)C(O)=C3C(=O)c4c(O)cccc4[C@@](C)(O)[C@H]3C[C@@H]12 [TETRACYCLINE] |  |  |  | 32 (≈ 72 µM) | 64 (≈ 144 µM) | 64 (≈ 144 µM) |  |
